In ChEMBL document CHEMBL3046615, “Isolation of nematicidal compounds from Tagetes patula L. yellow flowers: structure-activity relationship studies against cyst nematode Heterodera zeae infective stage larvae” (2011):
Activity calls are given as the source filed them. The rule behind the calls is not given here.

Tests used:
[1] = test system: Heterodera zeae; test: Nematicidal activity against Heterodera zeae infective stage larvae assessed as nematode mortality at 0.5% under light conditions measured 72 hr post dose by stereoscopic microscopy; format: functional
In short: (§1)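 Freshly hatched H. zeae second-stage juveniles, 100 per Petri plate, three replicates. Samples in MeOH, DMSO or water were tested in glass cavity blocks; petroleum ether samples were dried onto the block and larvae transferred on agar pieces. Percentages are dilutions of 30 mg/mL stocks (extracts/fractions) or 1 mg/mL stocks (pure compounds). Incubated at 28 ± 2 °C in light or dark box; mortality averaged over three replicates.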

[2] = test system: Heterodera zeae; test: Nematicidal activity against Heterodera zeae infective stage larvae assessed as nematode mortality at 0.5% under light conditions measured 48 hr post dose by stereoscopic microscopy; format: functional; in short: as §1
[3] = test system: Heterodera zeae; test: Nematicidal activity against Heterodera zeae infective stage larvae assessed as nematode mortality at 1% under dark conditions measured 24 hr post dose by stereoscopic microscopy; format: functional; in short: as §1
[4] = test system: Heterodera zeae; test: Nematicidal activity against Heterodera zeae infective stage larvae assessed as nematode mortality at 0.125% under light conditions measured 48 hr post dose by stereoscopic microscopy; format: functional; in short: as §1
[5] = test system: Heterodera zeae; test: Nematicidal activity against Heterodera zeae infective stage larvae assessed as nematode mortality at 0.25% under light conditions measured 48 hr post dose by stereoscopic microscopy; format: functional; in short: as §1
[6] = test system: Heterodera zeae; test: Nematicidal activity against Heterodera zeae infective stage larvae assessed as nematode mortality at 0.125% under light conditions measured 24 hr post dose by stereoscopic microscopy; format: functional; in short: as §1
[7] = test system: Heterodera zeae; test: Nematicidal activity against Heterodera zeae infective stage larvae assessed as nematode mortality at 0.25% under light conditions measured 24 hr post dose by stereoscopic microscopy; format: functional; in short: as §1
[8] = test system: Heterodera zeae; test: Nematicidal activity against Heterodera zeae infective stage larvae assessed as nematode mortality at 0.5% under light conditions measured 24 hr post dose by stereoscopic microscopy; format: functional; in short: as §1
[9] = test system: Heterodera zeae; test: Nematicidal activity against Heterodera zeae infective stage larvae assessed as nematode mortality at 1% under light conditions measured 24 hr post dose by stereoscopic microscopy; format: functional; in short: as §1
[10] = test system: Heterodera zeae; test: Nematicidal activity against Heterodera zeae infective stage larvae assessed as nematode mortality at 0.125% under dark conditions measured 5 to 60 min post dose by stereoscopic microscopy; format: functional, organism-based
In short: (§2)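 H. zeae freshly hatched second-stage juveniles, 100 per plate, three replicates, at 28 ± 2 °C under light or in a dark box. Dilutions are % of a stock: 30 mg/mL for extracts/fractions, 1 mg/mL for pure compounds. Methanol-, DMSO- or water-soluble samples were tested in glass cavity blocks. Petroleum ether-soluble samples were air-dried in the block and covered with agar pieces bearing cultured larvae. Mortality was followed over 5–60 min; each value is the mean of three experiments.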

[11] = test system: Heterodera zeae; test: Nematicidal activity against Heterodera zeae infective stage larvae assessed as nematode mortality at 0.25% under dark conditions measured 5 to 60 min post dose by stereoscopic microscopy; format: functional, organism-based; in short: as §2
[12] = test system: Heterodera zeae; test: Nematicidal activity against Heterodera zeae infective stage larvae assessed as nematode mortality at 0.5% under dark conditions measured 5 to 60 min post dose by stereoscopic microscopy; format: functional, organism-based; in short: as §2
[13] = test system: Heterodera zeae; test: Nematicidal activity against Heterodera zeae infective stage larvae assessed as nematode mortality at 1% under dark conditions measured 5 to 60 min post dose by stereoscopic microscopy; format: functional, organism-based; in short: as §2
[14] = test system: Heterodera zeae; test: Nematicidal activity against Heterodera zeae infective stage larvae assessed as nematode mortality at 2% under dark conditions measured 5 to 60 min post dose by stereoscopic microscopy; format: functional, organism-based; in short: as §2
[15] = test system: Heterodera zeae; test: Nematicidal activity against Heterodera zeae infective stage larvae assessed as nematode mortality at 5% under dark conditions measured 5 to 60 min post dose by stereoscopic microscopy; format: functional, organism-based; in short: as §2
[16] = test system: Heterodera zeae; test: Nematicidal activity against Heterodera zeae infective stage larvae assessed as nematode mortality at 0.125% under light conditions measured 5 to 60 min post dose by stereoscopic microscopy; format: functional, organism-based; in short: as §2
[17] = test system: Heterodera zeae; test: Nematicidal activity against Heterodera zeae infective stage larvae assessed as nematode mortality at 0.25% under light conditions measured 5 to 60 min post dose by stereoscopic microscopy; format: functional, organism-based; in short: as §2
[18] = test system: Heterodera zeae; test: Nematicidal activity against Heterodera zeae infective stage larvae assessed as nematode mortality at 0.5% under light conditions measured 5 to 60 min post dose by stereoscopic microscopy; format: functional, organism-based; in short: as §2
[19] = test system: Heterodera zeae; test: Nematicidal activity against Heterodera zeae infective stage larvae assessed as nematode mortality at 1% under light conditions measured 5 to 60 min post dose by stereoscopic microscopy; format: functional, organism-based; in short: as §2
[20] = test system: Heterodera zeae; test: Nematicidal activity against Heterodera zeae infective stage larvae assessed as nematode mortality at 2% under light conditions measured 5 to 60 min post dose by stereoscopic microscopy; format: functional, organism-based; in short: as §2
[21] = test system: Heterodera zeae; test: Nematicidal activity against Heterodera zeae infective stage larvae assessed as nematode mortality at 5% under light conditions measured 5 to 60 min post dose by stereoscopic microscopy; format: functional, organism-based; in short: as §2
[22] = test system: Heterodera zeae; test: Nematicidal activity against Heterodera zeae infective stage larvae assessed as nematode mortality at 0.125% under dark conditions measured 48 hr post dose by stereoscopic microscopy; format: functional; in short: as §1
[23] = test system: Heterodera zeae; test: Nematicidal activity against Heterodera zeae infective stage larvae assessed as nematode mortality at 0.25% under dark conditions measured 48 hr post dose by stereoscopic microscopy; format: functional; in short: as §1
[24] = test system: Heterodera zeae; test: Nematicidal activity against Heterodera zeae infective stage larvae assessed as nematode mortality at 0.125% under dark conditions measured 24 hr post dose by stereoscopic microscopy; format: functional; in short: as §1
[25] = test system: Heterodera zeae; test: Nematicidal activity against Heterodera zeae infective stage larvae assessed as nematode mortality at 0.25% under dark conditions measured 24 hr post dose by stereoscopic microscopy; format: functional; in short: as §1
[26] = test system: Heterodera zeae; test: Nematicidal activity against Heterodera zeae infective stage larvae assessed as nematode mortality at 0.5% under dark conditions measured 24 hr post dose by stereoscopic microscopy; format: functional; in short: as §1
[27] = test system: Heterodera zeae; test: Nematicidal activity against Heterodera zeae infective stage larvae assessed as nematode mortality at 1% under dark conditions measured 72 hr post dose by stereoscopic microscopy; format: functional; in short: as §1
[28] = test system: Heterodera zeae; test: Nematicidal activity against Heterodera zeae infective stage larvae assessed as nematode mortality at 1% under dark conditions measured 48 hr post dose by stereoscopic microscopy; format: functional; in short: as §1
[29] = test system: Heterodera zeae; test: Nematicidal activity against Heterodera zeae infective stage larvae assessed as nematode mortality at 1% under light conditions measured 72 hr post dose by stereoscopic microscopy; format: functional; in short: as §1
[30] = test system: Heterodera zeae; test: Nematicidal activity against Heterodera zeae infective stage larvae assessed as nematode mortality at 1% under light conditions measured 48 hr post dose by stereoscopic microscopy; format: functional; in short: as §1
[31] = test system: Heterodera zeae; test: Nematicidal activity against Heterodera zeae infective stage larvae assessed as nematode mortality at 0.125% under dark conditions measured 72 hr post dose by stereoscopic microscopy; format: functional; in short: as §1
[32] = test system: Heterodera zeae; test: Nematicidal activity against Heterodera zeae infective stage larvae assessed as nematode mortality at 0.25% under dark conditions measured 72 hr post dose by stereoscopic microscopy; format: functional; in short: as §1
[33] = test system: Heterodera zeae; test: Nematicidal activity against Heterodera zeae infective stage larvae assessed as nematode mortality at 0.5% under dark conditions measured 72 hr post dose by stereoscopic microscopy; format: functional; in short: as §1
[34] = test system: Heterodera zeae; test: Nematicidal activity against Heterodera zeae infective stage larvae assessed as nematode mortality at 0.5% under dark conditions measured 48 hr post dose by stereoscopic microscopy; format: functional; in short: as §1
[35] = test system: Heterodera zeae; test: Nematicidal activity against Heterodera zeae infective stage larvae assessed as nematode mortality at 0.125% under light conditions measured 72 hr post dose by stereoscopic microscopy; format: functional; in short: as §1
[36] = test system: Heterodera zeae; test: Nematicidal activity against Heterodera zeae infective stage larvae assessed as nematode mortality at 0.25% under light conditions measured 72 hr post dose by stereoscopic microscopy; format: functional; in short: as §1

SMILES | mortality [1] [%] | mortality [2] [%] | mortality [3] [%] | mortality [4] [%] | mortality [5] [%] | mortality [6] [%] | mortality [7] [%] | mortality [8] [%] | mortality [9] [%] | Activity [10] | Activity [11] | Activity [12] | Activity [13] | Activity [14] | Activity [15] | Activity [16] | Activity [17] | Activity [18] | Activity [19] | Activity [20] | also measured
O=C(O)c1ccccc1 [BENZOIC ACID] | 40 | 10 | 0 | 0 | 0 | 0 | 0 | 0 | 0 | inactive | inactive | inactive | inactive | inactive | inactive | inactive | inactive | inactive | inactive | inactive | Activity [21]: inactive; mortality [22]: 0%; mortality [23]: 10%; mortality [24]: 0%; mortality [25]: 0%; mortality [26]: 0%; mortality [27]: 80%; mortality [28]: 70%; mortality [29]: 70%; mortality [30]: 50%; mortality [31]: 0%; mortality [32]: 50%; mortality [33]: 80%; mortality [34]: 50%; mortality [35]: 0%; mortality [36]: 0%
CCCCCCCCCCCCCCCCO [CETYL ALCOHOL] | 100 | 80 | 70 | 0 | 50 | 0 | 0 | 60 | 70 | inactive | inactive | inactive | inactive | inactive | inactive | inactive | inactive | inactive | inactive | inactive | Activity [21]: inactive; mortality [22]: 0%; mortality [23]: 50%; mortality [24]: 0%; mortality [25]: 0%; mortality [26]: 60%; mortality [27]: 100%; mortality [28]: 80%; mortality [29]: 100%; mortality [30]: 80%; mortality [31]: 40%; mortality [32]: 80%; mortality [33]: 100%; mortality [34]: 80%; mortality [35]: 40%; mortality [36]: 80%
CCCCCCCCCCCCCC(=O)O [MYRISTIC ACID] | 50 | 30 | 50 | 20 | 20 | 20 | 20 | 30 | 40 | inactive | inactive | inactive | inactive | inactive | inactive | inactive | inactive | inactive | inactive | inactive | Activity [21]: inactive; mortality [22]: 20%; mortality [23]: 30%; mortality [24]: 20%; mortality [25]: 30%; mortality [26]: 50%; mortality [27]: 90%; mortality [28]: 60%; mortality [29]: 80%; mortality [30]: 50%; mortality [31]: 50%; mortality [32]: 80%; mortality [33]: 80%; mortality [34]: 50%; mortality [35]: 40%; mortality [36]: 50%
COc1ccc(C(=O)O)cc1OC [VERATRIC ACID] | 100 | 80 | 50 | 50 | 50 | 10 | 10 | 60 | 80 | inactive | inactive | inactive | inactive | inactive | inactive | inactive | inactive | inactive | inactive | inactive | Activity [21]: inactive; mortality [22]: 20%; mortality [23]: 40%; mortality [24]: 10%; mortality [25]: 30%; mortality [26]: 50%; mortality [27]: 90%; mortality [28]: 60%; mortality [30]: 100%; mortality [31]: 50%; mortality [32]: 80%; mortality [33]: 80%; mortality [34]: 50%; mortality [35]: 100%; mortality [36]: 100%
